In ChEMBL document CHEMBL1649362, “Cytotoxic triterpenoids from Maytenus retusa” (J Nat Prod, 2010) one finds inhibition and IC50 data, which are given here for four compounds.

In the first experiment the test system is MCF7. Put plainly: Cytotoxicity against human MCF7 cells at 30 uM after 48 hrs by MTT assay. The format is functional. The following applies: MCF7, 48 h. Put shortly:
(§1)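 MCF-7 cells (ATCC) maintained in DMEM with 10% FBS and plated at 10 000 cells/well. MTT (0.5 mg/mL final) then incubated 3 h at 37 °C. Formazan solubilized in 20% SDS/0.02 M HCl and absorbance read at 570 nm. IC50 from nonlinear regression.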
The compound `COC(=O)[C@]1(C)CC[C@]2(C)CC[C@]3(C)C4C(=O)C=C5C(=CC(=O)C(O)=C5C)[C@]4(C)CC[C@@]3(C)C2C1` (stereo partly drawn) [DISPERMOQUINONE] returned an inhibition at 30 µM of 60%.
Compound `CC1=C(O)C(=O)C=C2C1=CC(=O)[C@@H]1[C@@]2(C)CC[C@@]2(C)[C@@H]3C[C@@H](C)C(=O)C[C@]3(C)CC[C@]12C` [AMAZOQUINONE] registered an inhibition at 30 µM of 18%.
Still for that read-out and setting: with `CC1=C(O)C(=O)C=C2C1=CC=C1[C@@]2(C)CC[C@@]2(C)[C@@H]3C[C@](C)(O)C(=O)C[C@]3(C)CC[C@]12C` [20ALPHA-HYDROXYTINGENONE] the figure was 100%.
With `Cc1c(O)c(O)cc2c1C(=O)C=C1[C@@]2(C)CC[C@@]2(C)[C@@H]3C[C@@H](C)C(=O)C[C@]3(C)CC[C@]12C` [6-OXOTINGENOL], the inhibition at 30 µM was determined as 17%.

The next experiment relates to MCF7. Put plainly: Cytotoxicity against human MCF7 cells after 48 hrs by MTT assay. The experiment is classed as functional, cell-based. The following applies: MCF7, 48 h. Put shortly:
as §1
On to `COC(=O)[C@]1(C)CC[C@]2(C)CC[C@]3(C)C4C(=O)C=C5C(=CC(=O)C(O)=C5C)[C@]4(C)CC[C@@]3(C)C2C1` (stereo partly drawn) [DISPERMOQUINONE], for which the concentration for half-maximal inhibition (IC50) is over 30 µM.
Still for that read-out and setting: with `CC1=C(O)C(=O)C=C2C1=CC=C1[C@@]2(C)CC[C@@]2(C)[C@@H]3C[C@](C)(O)C(=O)C[C@]3(C)CC[C@]12C` [20ALPHA-HYDROXYTINGENONE] the figure was 4.7 µM.

Another experiment relates to HL-60. Put plainly: Cytotoxicity against human HL60 cells at 10 uM after 48 hrs by MTT assay. The experiment is classed as functional. The following applies: HL-60, 48 h. Summed up: (§2)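 HL60 cells (ATCC) grown in RPMI with 10% FBS and seeded at 10 000 cells/well. After 48 h exposure, MTT added (0.5 mg/mL final) for 3 h at 37 °C. Formazan dissolved in SDS-HCl (20% SDS, 0.02 M HCl) and read at 570 nm. IC50 obtained by nonlinear regression.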
The compound `COC(=O)[C@]1(C)CC[C@]2(C)CC[C@]3(C)C4C(=O)C=C5C(=CC(=O)C(O)=C5C)[C@]4(C)CC[C@@]3(C)C2C1` (stereo partly drawn) [DISPERMOQUINONE] displayed an inhibition at 10 µM of 100%.
`CC1=C(O)C(=O)C=C2C1=CC(=O)[C@@H]1[C@@]2(C)CC[C@@]2(C)[C@@H]3C[C@@H](C)C(=O)C[C@]3(C)CC[C@]12C` [AMAZOQUINONE] registered an inhibition at 10 µM of 61%.
Still for that read-out and setting: with `CC1=C(O)C(=O)C=C2C1=CC=C1[C@@]2(C)CC[C@@]2(C)[C@@H]3C[C@](C)(O)C(=O)C[C@]3(C)CC[C@]12C` [20ALPHA-HYDROXYTINGENONE] the figure was 100%.
The same measure, in the same setting: with `Cc1c(O)c(O)cc2c1C(=O)C=C1[C@@]2(C)CC[C@@]2(C)[C@@H]3C[C@@H](C)C(=O)C[C@]3(C)CC[C@]12C` [6-OXOTINGENOL] the figure was 85%.

For the next experiment, the system named is HL-60. Put plainly: Cytotoxicity against human HL60 cells after 48 hrs by MTT assay. The experiment is classed as functional, cell-based. The following applies: HL-60, 48 h. Put shortly:
as §2
The compound `COC(=O)[C@]1(C)CC[C@]2(C)CC[C@]3(C)C4C(=O)C=C5C(=CC(=O)C(O)=C5C)[C@]4(C)CC[C@@]3(C)C2C1` (stereo partly drawn) [DISPERMOQUINONE] displayed an IC50 of 1.7 µM.
The same measure, in the same setting: with `CC1=C(O)C(=O)C=C2C1=CC=C1[C@@]2(C)CC[C@@]2(C)[C@@H]3C[C@](C)(O)C(=O)C[C@]3(C)CC[C@]12C` [20ALPHA-HYDROXYTINGENONE] the figure was 0.4 µM.

For another experiment, the system named is HL-60. Put plainly: Cytotoxicity against human HL60 cells at 1 uM after 48 hrs by MTT assay. The following applies: HL-60, 48 h. The experiment is classed as functional. Summed up: as §2
For the compound `COC(=O)[C@]1(C)CC[C@]2(C)CC[C@]3(C)C4C(=O)C=C5C(=CC(=O)C(O)=C5C)[C@]4(C)CC[C@@]3(C)C2C1` (stereo partly drawn) [DISPERMOQUINONE], at 1 µM the inhibition was 0%.
As to `CC1=C(O)C(=O)C=C2C1=CC(=O)[C@@H]1[C@@]2(C)CC[C@@]2(C)[C@@H]3C[C@@H](C)C(=O)C[C@]3(C)CC[C@]12C` [AMAZOQUINONE], 1 µM produced 66% inhibition.
The same measure, in the same setting: in the case of `CC1=C(O)C(=O)C=C2C1=CC=C1[C@@]2(C)CC[C@@]2(C)[C@@H]3C[C@](C)(O)C(=O)C[C@]3(C)CC[C@]12C` [20ALPHA-HYDROXYTINGENONE] it was 25%; in that of `Cc1c(O)c(O)cc2c1C(=O)C=C1[C@@]2(C)CC[C@@]2(C)[C@@H]3C[C@@H](C)C(=O)C[C@]3(C)CC[C@]12C` [6-OXOTINGENOL], 45%.

The next experiment has as its system MCF7. Put plainly: Cytotoxicity against human MCF7 cells at 10 uM after 48 hrs by MTT assay. The experiment is classed as functional. The following applies: MCF7, 48 h. Put shortly: as §1
For `COC(=O)[C@]1(C)CC[C@]2(C)CC[C@]3(C)C4C(=O)C=C5C(=CC(=O)C(O)=C5C)[C@]4(C)CC[C@@]3(C)C2C1` (stereo partly drawn) [DISPERMOQUINONE], the inhibition at 10 µM was 25%.
For `CC1=C(O)C(=O)C=C2C1=CC(=O)[C@@H]1[C@@]2(C)CC[C@@]2(C)[C@@H]3C[C@@H](C)C(=O)C[C@]3(C)CC[C@]12C` [AMAZOQUINONE], the inhibition at 10 µM was determined as 16%.
The compound `CC1=C(O)C(=O)C=C2C1=CC=C1[C@@]2(C)CC[C@@]2(C)[C@@H]3C[C@](C)(O)C(=O)C[C@]3(C)CC[C@]12C` [20ALPHA-HYDROXYTINGENONE] returned an inhibition at 10 µM of 85%.
The same measure, in the same setting: in the case of `Cc1c(O)c(O)cc2c1C(=O)C=C1[C@@]2(C)CC[C@@]2(C)[C@@H]3C[C@@H](C)C(=O)C[C@]3(C)CC[C@]12C` [6-OXOTINGENOL] it was 8%.

The next experiment concerns MCF7. Put plainly: Cytotoxicity against human MCF7 cells at 1 uM after 48 hrs by MTT assay. The format is functional. The following applies: MCF7, 48 h. Put shortly:
as §1
As to `COC(=O)[C@]1(C)CC[C@]2(C)CC[C@]3(C)C4C(=O)C=C5C(=CC(=O)C(O)=C5C)[C@]4(C)CC[C@@]3(C)C2C1` (stereo partly drawn) [DISPERMOQUINONE], 1 µM produced 9% inhibition.
Same read-out and setting: with `CC1=C(O)C(=O)C=C2C1=CC(=O)[C@@H]1[C@@]2(C)CC[C@@]2(C)[C@@H]3C[C@@H](C)C(=O)C[C@]3(C)CC[C@]12C` [AMAZOQUINONE] the figure was 10%; with `CC1=C(O)C(=O)C=C2C1=CC=C1[C@@]2(C)CC[C@@]2(C)[C@@H]3C[C@](C)(O)C(=O)C[C@]3(C)CC[C@]12C` [20ALPHA-HYDROXYTINGENONE], 14%; with `Cc1c(O)c(O)cc2c1C(=O)C=C1[C@@]2(C)CC[C@@]2(C)[C@@H]3C[C@@H](C)C(=O)C[C@]3(C)CC[C@]12C` [6-OXOTINGENOL], 10%.

A further experiment has as its system HL-60. Put plainly: Cytotoxicity against human HL60 cells at 30 uM after 48 hrs by MTT assay. The experiment is classed as functional. The following applies: HL-60, 48 h. Put shortly:
as §2
As for `COC(=O)[C@]1(C)CC[C@]2(C)CC[C@]3(C)C4C(=O)C=C5C(=CC(=O)C(O)=C5C)[C@]4(C)CC[C@@]3(C)C2C1` (stereo partly drawn) [DISPERMOQUINONE], testing at 30 µM gave an inhibition of 100%.
On the same count and under the same terms, in the case of `CC1=C(O)C(=O)C=C2C1=CC(=O)[C@@H]1[C@@]2(C)CC[C@@]2(C)[C@@H]3C[C@@H](C)C(=O)C[C@]3(C)CC[C@]12C` [AMAZOQUINONE] it was 100%.
In turn, `CC1=C(O)C(=O)C=C2C1=CC=C1[C@@]2(C)CC[C@@]2(C)[C@@H]3C[C@](C)(O)C(=O)C[C@]3(C)CC[C@]12C` [20ALPHA-HYDROXYTINGENONE] came in with an inhibition at 30 µM of 87%.
Still for that read-out and setting: with `Cc1c(O)c(O)cc2c1C(=O)C=C1[C@@]2(C)CC[C@@]2(C)[C@@H]3C[C@@H](C)C(=O)C[C@]3(C)CC[C@]12C` [6-OXOTINGENOL] the figure was 100%.
